Measured values of several laboratories.
Read-out: metabolic stability
Host: human

Structure (SMILES)	system	conditions	quantity	result
CC(C)CC(=O)OC[C@H]1O[C@@](C#N)(c2ccc3c(N)ncnn23)[C@H](O)[C@@H]1O	hepatocytes		hepatocyte CLint	> 318 µL/min/10⁶ cells
Cc1[nH]c(C)c(S(=O)(=O)Nc2ccc(S(F)(F)(F)(F)F)c(Cl)c2)c1C(=O)N1CCC(F)(F)C1	liver microsomes		microsomal CLint	53.1 µL/min/mg
C[C@]12CC[C@H]3[C@@H](CCC4=CC(=O)CC[C@@]43C)[C@@H]1CC[C@@H]2O	liver microsomes	pH 7.4	scaled CLint	125 mL/min/kg
C[C@]12CC[C@H]3[C@@H](CCC4=CC(=O)CC[C@@]43C)[C@@H]1CC[C@@H]2O	liver microsomes		microsomal CLint	63.9 µL/min/mg
O=c1[nH]c2ccccc2n1C1CCN(CCCC(c2ccc(F)cc2)c2ccc(F)cc2)CC1	liver microsomes	100 ng/mL	microsomal CLint	3.4 µL/min/mg
O=C1CCC(N2Cc3c(ccc4c3OCC43CCN(Cc4ccccc4)CC3)C2=O)C(=O)N1 (stereo not shown)	liver microsomes	1 µM	scaled CLint	20.9 mL/min/kg
CC1(C)NC(=O)N(c2cc(Cl)c(F)c(C(F)(F)F)c2)C1=O	liver microsomes		microsomal CLint	< 7 µL/min/mg
NCCOCC(=O)N1CCCC(C(=O)NCc2nc(-c3ccc(-c4ccc(F)cc4)cc3)cs2)C1 (stereo not shown)	liver microsomes		scaled CLint	< 4.3 mL/min/kg
CC1(C)NC(=O)N(c2ccc(F)c(C(F)(F)F)c2F)C1=O	liver microsomes		microsomal CLint	< 7 µL/min/mg
Cc1[nH]c(C)c(S(=O)(=O)Nc2ccc(S(F)(F)(F)(F)F)cc2)c1C(=O)N1CCC(F)(F)C1	liver microsomes		microsomal CLint	26 µL/min/mg
